From PMC9078949 (RSC Advances, 2018) come the findings set out here.

The nature of data set [1]: Liver microsome stability assay, rat. The format is in vitro ADME. Particulars: @45 min, 37 °C, NADPH. The procedure, abridged:
(§1)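 Rat or human liver microsomes (1 mg mL−1) were mixed with NADPH (from a 50 mM stock) and pre-warmed for 5 min at 37 °C. Reactions were started with test article from a 100 μg mL−1 stock and kept at 37 °C. Samples at 0, 15 and 45 min were quenched in methanol containing 1 μg mL−1 internal standard, then centrifuged and analysed by LC/MS. Disappearance was derived from the analyte/internal standard peak-area ratio.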
(In general: Liver microsomes are a subcellular fraction often used to study metabolism.)

Data set [2] concerns CFPAC1 cells. Description: Wound healing assay. The format is cell-based. Particulars: Homo sapiens, CFPAC-1, 48 h, read-out: migration inhibitory rate. The gist of the method: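 CFPAC1 cells were seeded at 5 × 10^5 per well in 6-well plates and grown to 90% confluence. The monolayer was scratched with a sterile pipette tip and rinsed three times with PBS. Cells were then exposed to 1‰ DMSO or 10 μM test compound. Wounds were photographed at 0, 24 and 48 h. Inhibition (%) = [1 − (0 h area − 24 h or 48 h area)/0 h area] × 100.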

Data set [3] in a line: Plasma stability assay, rat plasma. The format is in vitro ADME. The following applies: @45 min, 37 °C. The procedure, abridged: (§2)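 Rat or human plasma was spiked with test article from a 100 μg mL−1 stock and incubated at 37 °C with gentle agitation. Aliquots taken at 0, 15 and 45 min were quenched in methanol containing 1 μg mL−1 internal standard, then centrifuged and analysed by LC/MS. Percent remaining relative to 0 min was based on the analyte/internal standard peak-area ratio.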

The next data set addresses T1, CXCR2 (Homo sapiens, UniProt P25025).
T1 sequence (P25025 1-360): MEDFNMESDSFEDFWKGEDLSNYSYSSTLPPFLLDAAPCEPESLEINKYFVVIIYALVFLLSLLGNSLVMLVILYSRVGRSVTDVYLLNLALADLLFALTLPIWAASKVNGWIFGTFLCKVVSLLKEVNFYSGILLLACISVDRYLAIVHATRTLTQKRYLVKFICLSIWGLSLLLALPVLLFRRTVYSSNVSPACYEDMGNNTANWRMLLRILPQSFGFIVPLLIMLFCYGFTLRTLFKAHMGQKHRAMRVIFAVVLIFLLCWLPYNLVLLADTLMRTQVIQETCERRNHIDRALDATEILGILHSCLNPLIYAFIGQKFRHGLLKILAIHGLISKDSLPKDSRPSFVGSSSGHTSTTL
Briefly: CXCR2 antagonistic activity assay. The format is cell-based. The procedure, abridged: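 HEK293 cells stably co-expressing Gα16 with either CXCR1 or CXCR2 were seeded and grown for 24 h. They were loaded with 2 μmol L−1 Fluo-4 AM in HBSS (pH 7.4, with BSA and 250 μmol L−1 sulfinpyrazone) for 45 min at 37 °C, and excess dye was removed. Test compound was added for 10 min at room temperature before IL-8 injection. Calcium signal was read at ex 485/em 525 nm. IC50 came from nonlinear regression of log concentration–response curves; each experiment was run ≥3 times.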

Data set [4] is described as follows: Liver microsome stability assay, human. The format is in vitro ADME. The following applies: @45 min, 37 °C, NADPH. The procedure, abridged:
as §1

A further data set in a line: SGF stability assay. The format is in vitro ADME. The following applies: @45 min, 37 °C, pH about 1.2. The gist of the method: (§3)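 Two media were used. SIF: pancreatin 0.68 g per 100 mL of 50 mM potassium phosphate, pH 7.4. SGF: pepsin 3.2 g per 1000 mL of water with 2.0 g NaCl and 7.0 mL concentrated HCl, pH about 1.2. Test article was added from a 100 μg mL−1 stock and incubated at 37 °C with gentle agitation. Samples at 0, 15 and 45 min were quenched in methanol with 1 μg mL−1 internal standard and analysed by LC/MS. Percent remaining relative to 0 min used the peak-area ratio.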

Data set [5] concerns CFPAC1 cells. Briefly: Anti-proliferation assay. The format is cell-based. The following applies: 6.25, 12.5, 25, 50 and 100 μM; 72 h; MTT. The gist of the method: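 CFPAC1 pancreatic cancer cells were seeded at 4000 cells per well and left to adhere for 24 h. They were then exposed for 72 h to medium alone or to test compound at 6.25, 12.5, 25, 50 or 100 μM. Viability was read by MTT. Growth inhibition (%) = [1 − (A/B)] × 100, where A is treated and B is untreated absorbance.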

The subject of data set [6] is CFPAC1 cells. Description: Cell migration assay. The format is cell-based. Particulars: 10 μM, 24 h, 3 visual fields, control group 1221 ± 57 cells.
Data set [7] in a line: Plasma stability assay, human plasma. The format is in vitro ADME. Particulars: @45 min, 37 °C. The procedure, abridged: as §2
The nature of data set [8]: Oral pharmacokinetic study in rats. The format is in vivo. The following applies: SD, rat, plasma, 10 mg/kg. The gist of the method: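 SD rats received test compound at 10 mg kg−1 by oral gavage in 2% DMSO + 98% (0.5% MC). Venous blood was sampled at 0, 0.25, 0.5, 1, 2, 4, 6, 8 and 24 h. Plasma was separated by centrifugation, stored at −20 °C and assayed by LC/MS. Cmax, Tmax, t1/2 and AUC were then calculated.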

Another data set in a line: SIF stability assay. Particulars: @45 min, 37 °C, pH 7.4. The format is in vitro ADME. The procedure, abridged: as §3

Each structure is given as a SMILES string. Values joined by “and” are separate entries in the source; they are usually repeats but may differ in a detail not shown here. Equal entries are not always repeated. Bounds are passed on as bounds.

In the case of `O=C(c1cccc(Nc2c(NC3C[C@@H]4CC[C@H]3C4)c(=O)c2=O)c1O)N1CCCC1` (stereo partly drawn) [2e, 3-(((1S,4R)-Bicyclo[2.2.1]heptan-2-yl)amino)-4-((2-hydroxy-3-(pyrrolidine-1-carbonyl)phenyl)amino)cyclobut-3-ene-1,2-dione], in data set [1], the “Remaining percentage, liver microsome stability, rat” value is 84% and 84.2 ± 3.4%. Further, in the data set with CFPAC1 cells [2], the inhibition at 10 µM was found to be 20.2%. Further, the “Remaining percentage, plasma stability, rat” value in data set [3] is above 99%. For the same compound, the “Ratio = CXCR1 IC50/CXCR2 IC50 (selectivity for CXCR2 over CXCR1)” value on CXCR2 amounted to 60.4. Further, in data set [4], the “Remaining percentage, liver microsome stability, human” value was 27% and 27.4 ± 4.3%. Besides, the “Remaining percentage, SGF” value in “SGF stability assay” is above 99%. Also, the “inhibitory effect on the CFPAC1 cell line (survival rate)” value in the data set on CFPAC1 cells [5] is given as “no inhibitory effect”. The “number of cells traversed into the lower chamber of the Transwell” value in the data set on CFPAC1 cells [6] is 727 ± 50 cells. In addition, the “Remaining percentage, plasma stability, human” value in [7] is reported as above 99%. For the same compound, in data set [8], the AUC(0-inf) stood at 8940 ± 3460 ng·h/mL, the AUC(0-t) was found to be 8820 ± 3560 ng·h/mL, the Cmax amounted to 2860 ± 94 ng/mL and the MRT was 3.43 ± 0.73 h. Moreover, in data set [8], the Tmax came to 0.33 ± 0.14 h, the half-life was 2.58 ± 0.74 h and the k el was 7.92e-05 s⁻¹. The “Remaining percentage, SIF” value in the data set “SIF stability assay” worked out at 92.2 ± 2.0%.

By AUC(0-inf) is commonly meant total exposure, with the tail of the curve extrapolated. High values mean high exposure, low ones low exposure. A word on the AUC(0-t): it is the area under the concentration-time curve up to a stated or last time point. Higher therefore signals more exposure. One may read the Cmax as the maximum level reached in the sampled fluid or tissue. Usually MRT stands for a mean duration of stay, worked out from the concentration-time curve. By Tmax is commonly meant the time from dosing to the highest level. Broadly, the half-life is the time in which the quantity being followed falls by half.
